The target in data set [1] is mushroom tyrosinase. The data set is described as follows: Mushroom tyrosinase inhibition, monophenolase assay. Format: biochemical, Agaricus bisporus (mushroom). The note with it: L-tyrosine substrate; for pIC50 ±SEM Monophenolase: mushroom tyrosinase, pH 6.5. In short, it runs like this: (§1)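 Test compound came from 10 mM DMSO stocks. […] Enzyme, diluted to 500 U/mL before plating, was preincubated 15 min with test compound, then substrate was added. A490 was read every 3 min up to 30 min.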

In data set [2] the test system is mushroom tyrosinase. In words: Mushroom tyrosinase inhibition, diphenolase assay. Format: biochemical, Agaricus bisporus (mushroom). The note with it: L-DOPA substrate; for % inhibition 500 μM ±SD Diphenolase: at 500 μM; for % inhibition ±SD Diphenolase: at 200 μM (asterisk). In short, it runs like this: as §1
The nature of data set [3]: Radical scavenging activity, DPPH assay. The note with it: at 500 μM, 30 min, 37 °C. In short, it runs like this: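 DPPH (250 μM in methanol) was mixed with an equal volume of test compound prepared at 1 mM in methanol. Reference antioxidants were run alongside, with DMSO as negative control. A515 was read after 30 min at 37 °C, in triplicate. Scavenging = 100 × (control Abs − sample Abs)/control Abs.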
On the technique in general: Loss of DPPH colour is used to gauge radical scavenging.

A short description of data set [4]: Cytotoxicity against mammalian cells. In kind it is cell-based. The note with it: mouse, NCTC clone L929 murine fibroblast cells. In short, it runs like this: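 Murine NCTC fibroblasts (ATCC clone 929) were grown in RPMI-1640 with 10% FBS, counted by hemocytometer and seeded at 6 × 10^4/well. They were exposed to test compound at 200–1.5 μM for 48 h at 37 °C in humidified 5% CO2. Viability was read by MTT, and CC50 was derived by nonlinear regression.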

Consider `O=C(c1ccc(O)c(O)c1)N1CCN(Cc2ccccc2)CC1` [Compound 1a, (4-Benzylpiperazin-1-yl)-(3,4-dihydroxyphenyl)methanone], for which, at mushroom tyrosinase [1], the “pIC50 ±SEM Monophenolase” value is recorded as 4.42 ± 0.04. Besides, the “% inhibition 500 μM ±SD Diphenolase” value with mushroom tyrosinase [2] was “(37.0 ± 2.7%)”.

With `COc1cc(C(=O)N2CCN(Cc3ccccc3)CC2)ccc1O` [Compound 1b, (4-Benzylpiperazin-1-yl)(4-hydroxy-3-methoxyphenyl)methanone], the “pIC50 ±SEM Monophenolase” value against mushroom tyrosinase [1] turned out to be 4.49 ± 0.02. Besides, the “% inhibition 500 μM ±SD Diphenolase” value with mushroom tyrosinase [2] is “(41.6 ± 1.2%)”.

In the case of `COc1ccc(C(=O)N2CCN(Cc3ccccc3)CC2)cc1` [Compound 1c, (4-Benzylpiperazin-1-yl)-(4-methoxyphenyl)methanone], the “pIC50 ±SEM Monophenolase” value against mushroom tyrosinase [1] worked out at 3.94 ± 0.06. In addition, the “% inhibition 500 μM ±SD Diphenolase” value in the data set with mushroom tyrosinase [2] is reported as “(44.2 ± 3.0%)”.

Regarding `O=C(c1ccc(O)cc1)N1CCN(Cc2ccccc2)CC1` [Compound 1d, (4-Benzylpiperazin-1-yl)-(4-hydroxyphenyl)methanone], the “pIC50 ±SEM Monophenolase” value against mushroom tyrosinase [1] was found to be 4.11 ± 0.05. Moreover, the “% inhibition 500 μM ±SD Diphenolase” value with mushroom tyrosinase [2] was “(35.2 ± 3.3%)”.

`O=C(c1ccc(Cl)cc1)N1CCN(Cc2ccccc2)CC1` [Compound 1e, 1-Benzyl-4-(4-chlorobenzoyl)piperazine]: the “pIC50 ±SEM Monophenolase” value against mushroom tyrosinase [1] was found to be 4.37 ± 0.04. Moreover, the “% inhibition 500 μM ±SD Diphenolase” value in the data set with mushroom tyrosinase [2] is listed as “(45.2 ± 7.6%)”.

With `O=C(c1ccc(O)c(O)c1)N1CCN(c2ccccc2)CC1` [Compound 2a, (3,4-Dihydroxyphenyl)-(4-phenylpiperazin-1-yl)methanone], on mushroom tyrosinase [1], the “pIC50 ±SEM Monophenolase” value was determined as 4.42 ± 0.04. Besides, in the data set with mushroom tyrosinase [2], the “% inhibition 500 μM ±SD Diphenolase” value is listed as “(27.7 ± 3.0%)”.

As to `COc1cc(C(=O)N2CCN(c3ccccc3)CC2)ccc1O` [Compound 2b, (4-Hydroxy-3-methoxyphenyl)-(4-phenylpiperazin-1-yl)methanone], the “pIC50 ±SEM Monophenolase” value against mushroom tyrosinase [1] was determined as 3.85 ± 0.03. Also, the “% inhibition 500 μM ±SD Diphenolase” value with mushroom tyrosinase [2] was “(24.3 ± 4.1%)”.

Turning to `COc1ccc(C(=O)N2CCN(c3ccccc3)CC2)cc1` [Compound 2c, (4-Methoxyphenyl)-(4-phenylpiperazin-1-yl)methanone], at mushroom tyrosinase [1], the “pIC50 ±SEM Monophenolase” value stood at 3.54 ± 0.05. Further, the “% inhibition 500 μM ±SD Diphenolase” value with mushroom tyrosinase [2] is given as “(31.1 ± 5.3%)”.

As a reminder, the IC50 is the midpoint of a concentration-inhibition curve. Regarding `O=C(/C=C/c1ccc(O)c(O)c1)N1CCN(Cc2ccccc2)CC1` [Compound 3a, (E)-1-(4-Benzylpiperazin-1-yl)-3-(3,4-dihydroxyphenyl)prop-2-en-1-one], the IC50 at mushroom tyrosinase [1] (read-out: IC50 tyrosinase inhibition, monophenolase) was under 100 µM; at mushroom tyrosinase [2] (read-out: IC50 tyrosinase inhibition, diphenolase), under 100 µM. Also, the “pIC50 ±SEM Diphenolase” value against mushroom tyrosinase [2] (mushroom tyrosinase, pH 6.5) is on record as 4.18 ± 0.03. Moreover, the “radical scavenging activity (DPPH)” value in data set [3] amounted to 29%.

As for `COc1cc(/C=C/C(=O)N2CCN(Cc3ccccc3)CC2)ccc1O` [Compound 3b, (2E)-1-(4-Benzylpiperazin-1-yl)-3-(4-hydroxy-3-methoxyphenyl)prop-2-en-1-one], the “pIC50 ±SEM Monophenolase” value against mushroom tyrosinase [1] amounted to 4.16 ± 0.02. For the same compound, the “% inhibition 500 μM ±SD Diphenolase” value in the data set with mushroom tyrosinase [2] is recorded as “(42.3 ± 3.4%)”.

As to `COc1ccc(/C=C/C(=O)N2CCN(Cc3ccccc3)CC2)cc1` [Compound 3c, (E)-1-(4-Benzylpiperazin-1-yl)-3-(4-methoxyphenyl)prop-2-en-1-one], the “pIC50 ±SEM Monophenolase” value on mushroom tyrosinase [1] is on record as 3.86 ± 0.04. The “% inhibition 500 μM ±SD Diphenolase” value in the data set on mushroom tyrosinase [2] is recorded as “(43.5 ± 2.3%)”.

As to `O=C(/C=C/c1ccc(O)cc1)N1CCN(Cc2ccccc2)CC1` [Compound 3d, (E)-1-(4-Benzylpiperazin-1-yl)-3-(4-hydroxyphenyl)prop-2-en-1-one], on mushroom tyrosinase [1], the “pIC50 ±SEM Monophenolase” value is given as 4.54 ± 0.03. In addition, in the data set with mushroom tyrosinase [2], the “% inhibition 500 μM ±SD Diphenolase” value was “(43.0 ± 2.9%)”.

The CC50 is the concentration at which the toxic effect on the cells reaches its halfway point. A lower CC50 goes with harm at low concentration. On to `O=C(/C=C/c1ccc(O)c(O)c1)N1CCN(c2ccccc2)CC1` [Compound 4a, (E)-3-(3,4-Dihydroxyphenyl)-1-(4-phenylpiperazin-1-yl)prop-2-en-1-one], for which the “radical scavenging activity (DPPH)” value in data set [3] is reported as 65.0%. In addition, it took 57.2 ± 2 µM to reach half-maximal cytotoxicity in data set [4] (CC50 at 48 h).

In the case of `COc1cc(/C=C/C(=O)N2CCN(c3ccccc3)CC2)ccc1O` [Compound 4b, (E)-3-(4-Hydroxy-3-methoxyphenyl)-1-(4-phenylpiperazin-1-yl)prop-2-en-1-one], at mushroom tyrosinase [1], the “pIC50 ±SEM Monophenolase” value was 4.50 ± 0.04. Moreover, in the data set on mushroom tyrosinase [2], the “% inhibition 500 μM ±SD Diphenolase” value is recorded as “(51.5 ± 3.2%)”.

As to `O=C(c1ccc(O)c(O)c1)N1CCC(Cc2ccccc2)CC1` [Compound 5a, (4-Benzyl-1-piperidyl)-(3,4-dihydroxyphenyl)methanone], the “pIC50 ±SEM Monophenolase” value against mushroom tyrosinase [1] came out at 4.74 ± 0.04. In the data set on mushroom tyrosinase [2], the “% inhibition ±SD Diphenolase” value was “(30.9 ± 3.9%)”. Further, the “radical scavenging activity (DPPH)” value in data set [3] is on record as 42%.

For the compound `COc1cc(C(=O)N2CCC(Cc3ccccc3)CC2)ccc1O` [Compound 5b, (4-Benzyl-1-piperidyl)-(4-hydroxy-3-methoxy-phenyl)methanone], the “pIC50 ±SEM Monophenolase” value at mushroom tyrosinase [1] stood at 4.99 ± 0.01. The “% inhibition ±SD Diphenolase” value with mushroom tyrosinase [2] is “(13.2 ± 0.8%)”. Moreover, the “radical scavenging activity (DPPH)” value in data set [3] is 10%.

With `COc1ccc(C(=O)N2CCC(Cc3ccccc3)CC2)cc1` [Compound 5c, 4-Benzyl-1-(4-methoxybenzoyl)piperidine], the “pIC50 ±SEM Monophenolase” value on mushroom tyrosinase [1] was found to be 4.67 ± 0.01. The “% inhibition 500 μM ±SD Diphenolase” value in the data set with mushroom tyrosinase [2] is “(30.5 ± 1.6%)”.

As to `O=C(c1ccc(O)cc1)N1CCC(Cc2ccccc2)CC1` [Compound 5d, (4-Benzyl-1-piperidyl)-(4-hydroxyphenyl)methanone], the “pIC50 ±SEM Monophenolase” value against mushroom tyrosinase [1] is recorded as 4.59 ± 0.01. Also, the “% inhibition ±SD Diphenolase” value in the data set on mushroom tyrosinase [2] is recorded as “(14.7 ± 1.6%)”.

For `O=C(/C=C/c1ccc(O)c(O)c1)N1CCC(Cc2ccccc2)CC1` [Compound 6a, (E)-1-(4-Benzyl-1-piperidyl)-3-(3,4-dihydroxyphenyl)prop-2-en-1-one], at mushroom tyrosinase [1], the “pIC50 ±SEM Monophenolase” value is 4.56 ± 0.01. For the same compound, the “% inhibition ±SD Diphenolase” value in the data set on mushroom tyrosinase [2] is given as “(18.5 ± 1.1%)”.

Take `COc1cc(/C=C/C(=O)N2CCC(Cc3ccccc3)CC2)ccc1O` [Compound 6b, (E)-1-(4-Benzyl-1-piperidyl)-3-(4-hydroxy-3-methoxy-phenyl)prop-2-en-1-one]: the “pIC50 ±SEM Monophenolase” value at mushroom tyrosinase [1] was 4.53 ± 0.01. Besides, the “% inhibition ±SD Diphenolase” value with mushroom tyrosinase [2] is “(12.0 ± 1.5%)”. Also, the “radical scavenging activity (DPPH)” value in data set [3] is given as 28%.

Turning to `O=C(/C=C/c1ccc(O)cc1)N1CCC(Cc2ccccc2)CC1` [Compound 6d, (E)-1-(4-Benzyl-1-piperidyl)-3-(4-hydroxyphenyl)prop-2-en-1-one], the “% inhibition ±SD Monophenolase” value with mushroom tyrosinase [1] (at 200 μM (asterisk)) is listed as “(48.3 ± 1.1%)”. In addition, the “% inhibition ±SD Diphenolase” value in the data set with mushroom tyrosinase [2] is reported as “(20.3 ± 1.3%)”.

Take `O=C(O)/C=C/c1ccc(O)cc1` [pCA, p-coumaric acid, reference compound]: on mushroom tyrosinase [1], the “pIC50 ±SEM Monophenolase” value is 4.00 ± 0.01. For the same compound, the “% inhibition 500 μM ±SD Diphenolase” value in the data set on mushroom tyrosinase [2] is given as “(16.4 ± 13.0%)”.

For “(E)-1-(1-Benzylpiperidin-4-yl)-3-(4-methoxyphenyl)prop-2-en-1-one [Compound 6c]”, at mushroom tyrosinase [1], the “pIC50 ±SEM Monophenolase” value is listed as 4.85 ± 0.07. In the data set with mushroom tyrosinase [2], the “% inhibition 500 μM ±SD Diphenolase” value is reported as “(22.1 ± 3.1%)”.

These data come from publication PMC10666245 (ACS Omega, 2023).
